Assays:
Assay type in all cases: functional
[1] = organism: Rattus norvegicus; test: Effect on rat uterus activity relative to bradykinin
[2] = organism: Rattus norvegicus; test: Effect on rat blood pressure relative to bradykinin
[3] = organism: Rattus norvegicus; test: Effect on pressor activity in rat
Summary of the method: (§1)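 Purified analogues assayed for oxytocic, avian vasodepressor and rat pressor activity. Potency was measured against the U.S.P. posterior pituitary reference standard using a four-point assay design.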

[4] = Induction of oxytocic activity in rat uterus; summary of the method: as §1
[5] = system: Gallus gallus; test: Induction of vasodepressor activity in conscious chicken; summary of the method: as §1

Row | Structure (SMILES) | Activity [1] [%] | Activity [2] [%] | Activity [3] [U/mg] | Activity [4] [U/mg] | Activity [5] [U/mg]
1 | N=C(N)NCCC[C@H](NC(=O)[C@H](Cc1ccccc1)NC(=O)[C@@H]1CCCN1C(=O)[C@H](CO)NC(=O)[C@H](Cc1ccccc1)NC(=O)CNC(=O)[C@@H]1CSCN1C(=O)[C@@H]1CCCN1C(=O)[C@@H](N)CCCNC(=N)N)C(=O)O | 46 | 26 |  |  | 
2 | CC[C@H](C)[C@@H]1NC(=O)[C@H](Cc2ccc(O)cc2)NC(=O)[C@@H](N)CSSC[C@@H](C(=O)N2CSC[C@H]2C(=O)N[C@@H](CC(C)C)C(=O)NCC(N)=O)NC(=O)[C@H](CC(N)=O)NC(=O)[C@H](CCC(N)=O)NC1=O |  |  | 3.46 | 1180 | 720
3 | CC[C@H](C)[C@@H]1NC(=O)[C@H](Cc2ccc(O)cc2)NC(=O)CCSSC[C@@H](C(=O)N2CSC[C@H]2C(=O)N[C@@H](CC(C)C)C(=O)NCC(N)=O)NC(=O)[C@H](CC(N)=O)NC(=O)[C@H](CCC(N)=O)NC1=O |  |  | 1.69 | 1538 | 2039
4 | CC[C@H](C)[C@@H]1NC(=O)[C@H](Cc2ccc(O)cc2)NC(=O)CCSSC[C@@H](C(=O)N2CCC[C@H]2C(=O)N[C@@H](CC(C)C)C(=O)NCC(N)=O)NC(=O)[C@H](CC(N)=O)NC(=O)[C@H](CCC(N)=O)NC1=O |  |  | 1.44 | 803 | 975
5 | CC[C@H](C)[C@@H]1NC(=O)[C@H](Cc2ccc(O)cc2)NC(=O)[C@@H](N)CSSC[C@@H](C(=O)N2CCC[C@H]2C(=O)N[C@@H](CC(C)C)C(=O)NCC(N)=O)NC(=O)[C@H](CC(N)=O)NC(=O)[C@H](CCC(N)=O)NC1=O [OXYTOCIN] |  |  | 3.1 | 546 | 507
